In ChEMBL document CHEMBL1914430, “Synthesis of some new 1,3,5-trisubstituted pyrazolines bearing benzene sulfonamide as anticancer and anti-inflammatory agents” (Bioorg Med Chem Lett, 2011):

Legend:
Format in all cases: functional
[1] = system: T47D; experiment: Anticancer activity against human T47D cells after 48 hrs
Summary of the method: (§1)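 NCI ~60 human tumour cell line panel with a 48 h incubation. GI50 is the concentration giving a 50% fall in net growth, TGI gives total growth inhibition, and LC50 gives a net 50% loss of initial cells. An effect not reached or exceeded is reported as greater or less than the highest or lowest concentration tested.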

[2] = system: BT-549; experiment: Anticancer activity against human BT549 cells after 48 hrs; settings: BT-549, 48 h
Summary of the method: (§2)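 NCI Drug Evaluation Branch 60-cell-line screen across leukemia, melanoma, lung, colon, CNS, ovarian, renal, prostate and breast panels. The incubation period is 48 h. Parameters are derived from dose–response data: GI50 is the concentration giving 50% decrease in net growth, TGI is total growth inhibition, and LC50 is net 50% loss of initial cells. Values beyond the tested range are reported as greater or less than the maximum or minimum concentration.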

[3] = system: SN12C; experiment: Anticancer activity against human SN12C cells after 48 hrs
Summary of the method: (§3)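 NCI 60-line panel protocol with a 48 h incubation. Per line: GI50 = concentration giving 50% decrease in net cell growth; TGI = total growth inhibition; LC50 = net 50% loss of initial cells. When the level was not reached or was exceeded, the value is given as greater or less than the highest or lowest concentration tested.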

[4] = system: A498; experiment: Anticancer activity against human A498 cells after 48 hrs; settings: A498, 48 h; summary of the method: as §2
[5] = system: UO-31; experiment: Anticancer activity against human UO31 cells after 48 hrs; settings: UO-31, 48 h, read-out: LC50 (the source's name); summary of the method: as §1
[6] = system: SK-OV-3; experiment: Anticancer activity against human SKOV3 cells after 48 hrs; settings: SK-OV-3, 48 h; summary of the method: as §3
[7] = system: UACC-62; experiment: Anticancer activity against human UACC62 cells after 48 hrs; settings: UACC-62, 48 h; summary of the method: as §1
[8] = system: Rattus norvegicus; experiment: Antiinflammatory activity in Wistar rat assessed as inhibition of carrageenan-induced hind paw edema at 20 mg/kg, po administered 30 mins before carrageenan challenge measured after 3 hrs by plethysmometer
Summary of the method: (§4)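 Wistar rats of either sex, 150–175 g, fasted 16 h, n = 6 per group. Compound given orally at 20 mg/kg as a suspension in 1% CMC in water (10 mL/kg); controls got vehicle only. After 30 min, 0.1 mL of 1% carrageenan in saline was injected subplantar into the left hind paw. Paw volume was measured by plethysmometer at 0, 3 and 5 h. Inhibition = (1 − Vt/Vc) × 100, reported as mean ± SEM.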

[9] = system: NCI-H322M; experiment: Anticancer activity against human NCI-H322M cells after 48 hrs; summary of the method: as §3
[10] = system: SF-295; experiment: Anticancer activity against human SF295 cells after 48 hrs; settings: SF-295, 48 h; summary of the method: as §3
[11] = system: UACC-257; experiment: Anticancer activity against human UACC257 cells after 48 hrs; settings: UACC-257, 48 h; summary of the method: as §1
[12] = system: COLO 205; experiment: Anticancer activity against human COLO205 cells after 48 hrs; settings: COLO 205, 48 h; summary of the method: as §2
[13] = system: SNB-19; experiment: Anticancer activity against human SNB19 cells after 48 hrs; settings: SNB-19, 48 h; summary of the method: as §3
[14] = system: RXF 393; experiment: Anticancer activity against human RXF393 cells after 48 hrs; settings: RXF 393, 48 h; summary of the method: as §3
[15] = system: Rattus norvegicus; experiment: Antiinflammatory activity in Wistar rat assessed as inhibition of carrageenan-induced hind paw edema at 20 mg/kg, po administered 30 mins before carrageenan challenge measured after 5 hrs by plethysmometer; summary of the method: as §4
[16] = system: EKVX; experiment: Anticancer activity against human EKVX cells after 48 hrs; summary of the method: as §2
[17] = system: TK-10; experiment: Anticancer activity against human TK10 cells after 48 hrs; settings: TK-10, 48 h; summary of the method: as §1
[18] = system: CAKI-1; experiment: Anticancer activity against human Caki1 cells after 48 hrs; settings: CAKI-1, 48 h; summary of the method: as §2
[19] = system: OVCAR-3; experiment: Anticancer activity against human OVCAR3 cells after 48 hrs; settings: OVCAR-3, 48 h; summary of the method: as §3
[20] = system: HCT-116; experiment: Anticancer activity against human HCT116 cells after 48 hrs; settings: HCT-116, 48 h; summary of the method: as §2
[21] = system: A549; experiment: Anticancer activity against human A549 cells after 48 hrs; settings: A549, 48 h; summary of the method: as §2
[22] = system: HOP-62; experiment: Anticancer activity against human HOP62 cells after 48 hrs; settings: HOP-62, 48 h; summary of the method: as §2
[23] = system: Malme-3M; experiment: Anticancer activity against human MALME-3M cells after 48 hrs; summary of the method: as §2
[24] = system: NCI-H23; experiment: Anticancer activity against human NCI-H23 cells after 48 hrs; settings: NCI-H23, 48 h; summary of the method: as §3
[25] = system: K562; experiment: Anticancer activity against human K562 cells after 48 hrs; settings: K562, 48 h; summary of the method: as §2
[26] = system: NCI-H522; experiment: Anticancer activity against human NCI-H522 cells after 48 hrs; settings: NCI-H522, 48 h; summary of the method: as §3
[27] = system: SF-539; experiment: Anticancer activity against human SF539 cells after 48 hrs; settings: SF-539, 48 h; summary of the method: as §3
[28] = system: MCF7; experiment: Anticancer activity against human MCF7 cells after 48 hrs; settings: MCF7, 48 h; summary of the method: as §2
[29] = system: KM12; experiment: Anticancer activity against human KM12 cells after 48 hrs; settings: KM12, 48 h; summary of the method: as §2
[30] = read-out: LC50 (the source's name)

Cc1cc(O)c(C2=NN(c3ccc(S(N)(=O)=O)cc3)C(c3ccccc3O)C2)cc1Cl (stereo unspecified)
GI50 [1]: 3.18 µM | TGI [1]: 14.6 µM | CC50 [1, 30]: 64.9 µM | GI50 [2]: 2470 nM | TGI [2]: 8.18 µM | CC50 [2, 30]: 58.7 µM | GI50 [3]: 4.08 µM | LC50 [3]: 43.1 µM | TGI [3]: 15.3 µM | GI50 [4]: 2790 nM | TGI [4]: 14.5 µM | CC50 [4, 30]: 46.9 µM | CC50 [5]: 38.5 µM | GI50 [6]: 4.41 µM | TGI [6]: 14.9 µM | CC50 [6, 30]: 38.6 µM | GI50 [7]: 3.54 µM | LC50 [7]: 40.8 µM | TGI [7]: 15.5 µM | inhibition in vivo at 20 mg/kg [8]: 73.6% | GI50 [9]: 2500 nM | LC50 (net 50% loss of initial cells) [9]: 26 µM | TGI [9]: 7.24 µM | GI50 [10]: 1660 nM | LC50 (concentration giving net 50% loss of initial cells) [10]: 8.09 µM | TGI [10]: 3.67 µM | GI50 [11]: 6.92 µM | LC50 [11]: 59 µM | TGI [11]: 22.1 µM | GI50 [12]: 1950 nM | LC50 (concentration giving net 50% loss of initial cells) [12]: 6.43 µM | TGI [12]: 3.54 µM | GI50 [13]: 4.33 µM | TGI [13]: 15.2 µM | CC50 [13, 30]: 39.8 µM | GI50 [14]: 3.65 µM | LC50 [14]: 64.8 µM | TGI [14]: 13 µM | inhibition in vivo at 20 mg/kg [15]: 59.5% | GI50 [16]: 1990 nM | TGI [16]: 7.16 µM | CC50 [16, 30]: 39.7 µM | GI50 [17]: 3.3 µM | LC50 [17]: 27.2 µM | TGI [17]: 6.85 µM | GI50 [18]: 1560 nM | LC50 (concentration giving 50% net loss of initial cells) [18]: 16.6 µM | TGI [18]: 4.44 µM | GI50 [19]: 1810 nM | LC50 (concentration giving 50% net loss of initial cells) [19]: 11.3 µM | TGI [19]: 3.73 µM | GI50 [20]: 1660 nM | TGI [20]: 3.02 µM | CC50 [20, 30]: 5.5 µM | GI50 [21]: 3.69 µM | LC50 (net 50% loss of initial cells) [21]: 60.5 µM | TGI [21]: 15.5 µM | GI50 [22]: 1930 nM | LC50 (concentration for 50% net loss of initial cells) [22]: 11.7 µM | TGI [22]: 4.5 µM | GI50 [23]: 2720 nM | TGI [23]: 7.34 µM | CC50 [23, 30]: 59.2 µM | GI50 [24]: 2090 nM | LC50 (concentration killing 50% of initial cells) [24]: 16 µM | TGI [24]: 5.03 µM | GI50 [25]: 2560 nM | LC50 (concentration killing 50% of initial cells) [25]: > 100 µM | TGI [25]: 14.6 µM | GI50 [26]: 2150 nM | LC50 (concentration killing 50% of initial cells) [26]: 28 µM | TGI [26]: 6.28 µM | GI50 [27]: 1600 nM | LC50 (concentration causing net 50% loss of initial cells) [27]: 5.69 µM | TGI [27]: 3.02 µM | GI50 [28]: 2660 nM | LC50 [28]: 49.5 µM | TGI [28]: 9.77 µM | GI50 [29]: 1780 nM | LC50 (concentration causing net 50% loss of initial cells) [29]: 6.82 µM | TGI [29]: 3.48 µM
